In ChEMBL document CHEMBL1817548, “Epigenetic profiling of the antitumor natural product psammaplin A and its analogues” (Bioorg Med Chem, 2011):
pIC50: −log10 of the molar value. The source made the active and inactive calls. The rule behind the calls is not given here.

Legend:
[1] = biological target: T1, NAD-dependent protein deacetylase sirtuin-1 (Homo sapiens) (UniProt Q96EB6); assay: Inhibition of recombinant human SIRT1 lysine deacetylase activity at 50 uM after 60 mins by fluorimetry relative to control
T1 sequence (whole entry): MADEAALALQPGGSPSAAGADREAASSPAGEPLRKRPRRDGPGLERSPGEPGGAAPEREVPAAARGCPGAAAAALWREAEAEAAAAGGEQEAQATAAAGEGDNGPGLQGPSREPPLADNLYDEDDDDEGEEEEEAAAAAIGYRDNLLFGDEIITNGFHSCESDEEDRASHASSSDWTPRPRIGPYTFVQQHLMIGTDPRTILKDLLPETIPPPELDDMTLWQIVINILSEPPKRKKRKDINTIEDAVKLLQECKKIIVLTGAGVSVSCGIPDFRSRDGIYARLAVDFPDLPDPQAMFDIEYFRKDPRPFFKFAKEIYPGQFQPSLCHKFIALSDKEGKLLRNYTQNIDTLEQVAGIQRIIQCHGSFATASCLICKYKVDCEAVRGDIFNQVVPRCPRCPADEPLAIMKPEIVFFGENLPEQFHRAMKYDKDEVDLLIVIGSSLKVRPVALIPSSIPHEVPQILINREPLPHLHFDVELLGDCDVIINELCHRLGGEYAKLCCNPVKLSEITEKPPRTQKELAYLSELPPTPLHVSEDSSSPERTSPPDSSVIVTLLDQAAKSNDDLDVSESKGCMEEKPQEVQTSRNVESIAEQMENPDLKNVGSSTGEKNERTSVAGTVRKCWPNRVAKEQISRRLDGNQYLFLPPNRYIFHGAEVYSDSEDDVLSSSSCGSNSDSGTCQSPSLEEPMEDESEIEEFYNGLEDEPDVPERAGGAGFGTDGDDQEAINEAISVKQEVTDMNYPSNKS
Outline: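 Human SIRT1 expressed in E. coli BL21 and affinity-purified (1 µg) was reacted with acetylated p53 peptide (aa 379–382), 1 mM DTT and 200 µM NAD⁺, with compound at 50 µM, 60 min at 37 °C. Fluorescence was read at ex 360/em 450 nm. Results are mean and SD of four independent experiments as percent of untreated control.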

U-937 [2] = assay: Induction of apoptosis in human U937 cells assessed as caspase 3 activation at 5 uM after 40 hrs by FACS analysis; type: functional, cell-based
Outline: (§1)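 Caspase 3 activity was read in living U937 cells after 5 µM exposure. About 1×10^6 cells were washed twice in cold PBS and loaded 1 h on ice with cell-permeable fluorescent substrate FAM-DEVD-FMK. After washing, cells were analysed by FACS. Runs were in duplicate; values are mean ± SD.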

U-937 [3] = assay: Cell cycle arrest in human U937 cells assessed as accumulation at G1 phase at 5 uM after 30 hrs by propidium iodide staining based flow cytometry; type: functional
Outline: (§2)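 U937 cells in RPMI with 10% FBS and antibiotics, kept at 200,000 cells/mL, exposed to compound at 5 µM (in DMSO). DNA content was read by flow cytometry and phases modelled with ModFit. Values are means of independent duplicates.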

[4] = biological target: Histone deacetylase 1 (Homo sapiens) (UniProt Q13547); assay: Inhibition of human recombinant GST-tagged HDAC1 expressed in Sf9 cells using Fluor de Lys as substrate at 5 uM after 0.5 hrs by fluorimetry
Outline: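 GST-HDAC1 was expressed in Sf9 cells via baculovirus and purified on glutathione beads. Enzyme was incubated with Fluor de Lys acetyl-lysine substrate ±5 µM compound for 0.5 h at 37 °C, followed by developer for 30 min. Fluorescence was read at ex 360/em 460 nm and reported as percent of control activity.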

[5] = biological target: CREB-binding protein/Histone acetyltransferase p300 (Homo sapiens) (UniProt Q09472+Q92793); assay: Inhibition of recombinant human p300/CBP using [3H]-acetyl CoA at 50 uM after 2 hrs by scintillation counting relative to control; type: protein assay
Outline: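 CBP fragment (aa 1098–1877) expressed in E. coli BL21 and affinity-purified (1 µg) was incubated in HAT buffer with histone H4 peptide (aa 2–24, 10 µg) and 20 µM acetyl CoA carrying 0.5 µCi/mL [³H]-acetyl CoA, compound at 50 µM, for 2 h at 37 °C. Samples were spotted on P81 paper in triplicate, washed in TCA and acetone, and counted. Output is percent of untreated control.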

[6] = biological target: Histone deacetylase (Homo sapiens) (UniProt Q13547+O15379+Q9UBN7+Q92769+Q9UQL6+Q8WUI4+Q9BY41+Q96DB2+P56524+Q9UKV0+Q969S8); assay: Inhibition of HDAC1 in human U937 cells assessed a increase in histone H3 acetylation in human U937 cells at 5 uM after 24 hrs by Western blot analysis; type: cell-based; settings: U-937
Outline: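 U937 cells were treated 24 h at 5 µM, then lysed in Triton extraction buffer. Histones were acid-extracted with 0.2 M HCl overnight at 4 °C and protein was quantified by Bradford. 10 µg of histone extract was run on 15% polyacrylamide gels and immunoblotted with pan-acetyl-histone H3 antibody.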

U-937 [7] = assay: Induction of apoptosis in human U937 cells assessed as caspase 3 activation at 5 uM after 30 hrs by FACS analysis; type: functional; outline: as §1
U-937 [8] = assay: Induction of human U937 cell differentiation into granulocytes assessed as expression of CD11c marker on cell membrane at 5 uM after 30 to 40 hrs by PI staining based FACS analysis; type: functional
Outline: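 After 5 µM treatment, U937 cells were stained with PE-conjugated anti-CD11c; controls got PE mouse IgG1, 30 min at 4 °C in the dark. Cells were washed and taken up in PBS with propidium iodide (0.25 µg/mL), then read by FACS. Result is percent CD11c-positive/PI-negative cells, mean of independent quadruplicates.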

U-937 [9] = assay: Cell cycle arrest in human U937 cells assessed as accumulation at G1 phase at 5 uM by propidium iodide staining based flow cytometry; type: functional; settings: TDE = time-dependent effect; outline: as §2
[10] = Inhibition of HDAC in cell-free system
[11] = Inhibition of DNMT in cell-free system
U-937 [12] = assay: Cell cycle arrest in human U937 cells assessed as accumulation at G2/M phase at 5 uM after 48 hrs by propidium iodide staining based flow cytometry; type: functional; outline: as §2
U-937 [13] = assay: Cell cycle arrest in human U937 cells assessed as accumulation at S phase at 5 uM after 48 hrs by propidium iodide staining based flow cytometry; type: functional; outline: as §2
U-937 [14] = assay: Cell cycle arrest in human U937 cells assessed as accumulation at G1 phase at 5 uM after 48 hrs by propidium iodide staining based flow cytometry; type: functional; outline: as §2
U-937 [15] = assay: Cell cycle arrest in human U937 cells assessed as accumulation at G2/M phase at 5 uM after 30 hrs by propidium iodide staining based flow cytometry; type: functional; outline: as §2

Sequence of CREB-binding protein/Histone acetyltransferase p300 (Homo sapiens) (Q09472 whole entry, looked up, the tested form may be a part): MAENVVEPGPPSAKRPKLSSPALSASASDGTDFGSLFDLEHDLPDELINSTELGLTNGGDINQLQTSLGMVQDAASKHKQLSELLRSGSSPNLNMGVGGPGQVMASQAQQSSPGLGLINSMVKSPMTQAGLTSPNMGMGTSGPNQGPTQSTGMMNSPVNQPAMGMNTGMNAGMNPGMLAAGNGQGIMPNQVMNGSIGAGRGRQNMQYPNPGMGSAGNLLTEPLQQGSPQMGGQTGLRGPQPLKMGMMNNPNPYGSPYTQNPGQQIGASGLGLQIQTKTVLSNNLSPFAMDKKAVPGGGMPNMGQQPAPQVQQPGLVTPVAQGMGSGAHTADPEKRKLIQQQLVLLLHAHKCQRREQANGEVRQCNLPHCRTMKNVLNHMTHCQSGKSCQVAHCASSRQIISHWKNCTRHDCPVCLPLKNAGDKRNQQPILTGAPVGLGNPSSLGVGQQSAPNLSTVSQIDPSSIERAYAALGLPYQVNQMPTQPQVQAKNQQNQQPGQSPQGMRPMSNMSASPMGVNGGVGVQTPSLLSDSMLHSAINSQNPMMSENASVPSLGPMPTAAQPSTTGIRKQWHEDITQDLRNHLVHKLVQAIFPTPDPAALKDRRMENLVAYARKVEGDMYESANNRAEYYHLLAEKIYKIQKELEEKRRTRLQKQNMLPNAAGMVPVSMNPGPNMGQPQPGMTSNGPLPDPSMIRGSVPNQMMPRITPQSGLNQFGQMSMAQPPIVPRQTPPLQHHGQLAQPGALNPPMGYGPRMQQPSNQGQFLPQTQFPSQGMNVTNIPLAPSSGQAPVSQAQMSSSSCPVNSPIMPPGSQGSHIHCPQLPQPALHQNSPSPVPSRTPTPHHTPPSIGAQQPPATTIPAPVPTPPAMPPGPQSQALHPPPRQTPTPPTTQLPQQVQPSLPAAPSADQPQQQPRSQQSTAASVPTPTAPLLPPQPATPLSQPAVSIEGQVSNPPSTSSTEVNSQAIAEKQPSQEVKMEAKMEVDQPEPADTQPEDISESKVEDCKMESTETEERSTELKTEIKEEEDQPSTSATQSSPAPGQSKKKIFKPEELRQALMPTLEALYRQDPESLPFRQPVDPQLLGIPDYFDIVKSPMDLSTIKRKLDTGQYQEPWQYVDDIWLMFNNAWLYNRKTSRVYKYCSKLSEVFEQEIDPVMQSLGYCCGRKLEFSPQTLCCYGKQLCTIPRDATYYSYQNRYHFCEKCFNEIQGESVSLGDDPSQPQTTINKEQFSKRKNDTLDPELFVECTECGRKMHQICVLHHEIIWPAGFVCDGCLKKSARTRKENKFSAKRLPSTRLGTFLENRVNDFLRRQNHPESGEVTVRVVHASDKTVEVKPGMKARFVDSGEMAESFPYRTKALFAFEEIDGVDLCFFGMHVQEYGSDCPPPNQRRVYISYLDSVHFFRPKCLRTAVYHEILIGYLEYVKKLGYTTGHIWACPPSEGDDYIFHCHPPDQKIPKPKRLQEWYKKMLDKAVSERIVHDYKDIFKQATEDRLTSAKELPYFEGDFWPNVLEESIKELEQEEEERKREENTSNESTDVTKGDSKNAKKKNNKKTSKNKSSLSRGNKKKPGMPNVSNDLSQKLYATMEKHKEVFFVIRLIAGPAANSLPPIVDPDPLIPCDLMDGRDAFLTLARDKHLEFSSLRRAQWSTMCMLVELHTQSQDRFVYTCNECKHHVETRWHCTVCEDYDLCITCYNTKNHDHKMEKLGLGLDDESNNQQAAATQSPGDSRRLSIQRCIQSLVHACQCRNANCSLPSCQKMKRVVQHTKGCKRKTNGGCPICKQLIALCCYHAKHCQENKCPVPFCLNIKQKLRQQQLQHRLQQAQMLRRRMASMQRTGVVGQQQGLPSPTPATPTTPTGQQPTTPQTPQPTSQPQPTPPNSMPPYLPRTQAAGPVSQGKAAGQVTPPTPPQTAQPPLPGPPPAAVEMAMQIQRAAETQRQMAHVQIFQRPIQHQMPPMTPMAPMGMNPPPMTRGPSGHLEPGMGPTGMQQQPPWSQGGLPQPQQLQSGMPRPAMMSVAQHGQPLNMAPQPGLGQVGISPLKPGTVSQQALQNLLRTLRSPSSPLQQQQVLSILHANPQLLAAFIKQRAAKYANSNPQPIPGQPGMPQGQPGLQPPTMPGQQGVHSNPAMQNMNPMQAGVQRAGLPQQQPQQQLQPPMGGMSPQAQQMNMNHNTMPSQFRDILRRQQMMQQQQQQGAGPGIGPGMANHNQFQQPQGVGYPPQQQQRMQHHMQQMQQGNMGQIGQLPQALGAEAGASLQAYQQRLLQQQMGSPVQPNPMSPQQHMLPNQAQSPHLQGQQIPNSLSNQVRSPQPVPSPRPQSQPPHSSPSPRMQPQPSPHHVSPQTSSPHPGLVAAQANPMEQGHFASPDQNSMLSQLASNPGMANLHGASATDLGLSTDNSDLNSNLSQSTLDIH
Sequence of CREB-binding protein/Histone acetyltransferase p300 (Homo sapiens) (Q92793 whole entry, looked up, the tested form may be a part): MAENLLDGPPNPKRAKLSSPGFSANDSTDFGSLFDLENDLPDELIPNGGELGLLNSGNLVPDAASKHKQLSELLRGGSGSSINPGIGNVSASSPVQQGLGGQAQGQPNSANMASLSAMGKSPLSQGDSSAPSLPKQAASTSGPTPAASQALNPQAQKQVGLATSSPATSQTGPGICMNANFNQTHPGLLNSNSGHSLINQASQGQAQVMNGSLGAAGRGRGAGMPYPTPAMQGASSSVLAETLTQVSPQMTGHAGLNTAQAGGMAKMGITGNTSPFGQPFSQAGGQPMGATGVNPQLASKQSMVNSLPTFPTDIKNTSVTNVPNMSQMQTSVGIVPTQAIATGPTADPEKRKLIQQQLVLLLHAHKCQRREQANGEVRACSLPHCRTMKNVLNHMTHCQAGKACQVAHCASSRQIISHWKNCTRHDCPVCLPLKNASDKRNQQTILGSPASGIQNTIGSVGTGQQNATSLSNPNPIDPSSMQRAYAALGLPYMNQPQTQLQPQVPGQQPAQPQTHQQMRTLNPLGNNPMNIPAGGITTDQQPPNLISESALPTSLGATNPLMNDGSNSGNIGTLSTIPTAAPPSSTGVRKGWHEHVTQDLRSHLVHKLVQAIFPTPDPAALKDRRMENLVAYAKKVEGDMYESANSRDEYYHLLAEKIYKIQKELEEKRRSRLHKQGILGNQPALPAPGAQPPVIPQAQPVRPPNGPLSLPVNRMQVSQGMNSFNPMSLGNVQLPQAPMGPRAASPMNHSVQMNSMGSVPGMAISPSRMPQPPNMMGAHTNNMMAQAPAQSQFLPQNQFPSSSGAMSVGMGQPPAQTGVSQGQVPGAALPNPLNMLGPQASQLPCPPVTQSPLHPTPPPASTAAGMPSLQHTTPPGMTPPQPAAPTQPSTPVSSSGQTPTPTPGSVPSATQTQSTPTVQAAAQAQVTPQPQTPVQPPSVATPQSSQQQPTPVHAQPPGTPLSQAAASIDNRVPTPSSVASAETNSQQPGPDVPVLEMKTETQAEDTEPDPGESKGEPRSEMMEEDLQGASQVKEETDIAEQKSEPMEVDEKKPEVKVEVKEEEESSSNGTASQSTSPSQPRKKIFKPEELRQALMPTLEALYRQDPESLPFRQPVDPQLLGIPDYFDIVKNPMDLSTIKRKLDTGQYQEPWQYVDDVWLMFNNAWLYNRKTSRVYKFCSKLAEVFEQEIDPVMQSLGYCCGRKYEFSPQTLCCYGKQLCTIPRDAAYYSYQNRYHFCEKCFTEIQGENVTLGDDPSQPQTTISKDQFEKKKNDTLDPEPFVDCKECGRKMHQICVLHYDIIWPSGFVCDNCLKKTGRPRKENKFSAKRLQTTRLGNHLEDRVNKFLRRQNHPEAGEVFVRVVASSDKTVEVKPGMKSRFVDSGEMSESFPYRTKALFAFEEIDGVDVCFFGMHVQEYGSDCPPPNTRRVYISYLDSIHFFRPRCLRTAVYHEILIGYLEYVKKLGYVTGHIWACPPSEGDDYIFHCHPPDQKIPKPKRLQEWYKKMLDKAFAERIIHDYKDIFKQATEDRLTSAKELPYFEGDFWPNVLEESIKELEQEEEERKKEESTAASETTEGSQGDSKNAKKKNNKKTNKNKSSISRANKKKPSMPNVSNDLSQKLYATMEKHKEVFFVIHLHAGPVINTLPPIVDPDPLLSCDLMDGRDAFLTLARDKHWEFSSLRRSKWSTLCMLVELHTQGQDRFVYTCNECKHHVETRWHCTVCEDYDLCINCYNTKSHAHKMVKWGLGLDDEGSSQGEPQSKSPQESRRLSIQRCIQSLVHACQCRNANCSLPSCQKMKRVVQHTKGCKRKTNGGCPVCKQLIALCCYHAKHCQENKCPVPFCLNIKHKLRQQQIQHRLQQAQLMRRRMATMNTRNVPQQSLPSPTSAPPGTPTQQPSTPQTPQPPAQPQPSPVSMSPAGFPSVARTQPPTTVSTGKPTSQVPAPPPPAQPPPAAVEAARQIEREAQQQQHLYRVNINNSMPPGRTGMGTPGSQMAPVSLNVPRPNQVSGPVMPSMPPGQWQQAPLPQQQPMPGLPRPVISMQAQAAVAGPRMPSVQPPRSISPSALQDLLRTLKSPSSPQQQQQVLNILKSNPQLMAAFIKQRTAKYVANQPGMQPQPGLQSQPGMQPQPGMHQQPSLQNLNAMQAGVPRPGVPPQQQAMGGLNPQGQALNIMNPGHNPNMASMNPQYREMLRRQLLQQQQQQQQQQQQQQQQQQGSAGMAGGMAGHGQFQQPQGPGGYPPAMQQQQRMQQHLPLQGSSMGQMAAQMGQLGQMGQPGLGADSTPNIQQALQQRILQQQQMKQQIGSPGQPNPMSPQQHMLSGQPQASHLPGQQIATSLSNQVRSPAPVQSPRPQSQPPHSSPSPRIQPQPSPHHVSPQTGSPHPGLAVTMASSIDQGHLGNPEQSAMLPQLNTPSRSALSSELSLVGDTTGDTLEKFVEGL

SMILES | inhibition [1] | inhibition [4] | inhibition [5] | Activity [6] | Activity (U-937 [3]) | also measured
O=C(CCc1ccc(O)c(Br)c1)NCCSSCCNC(=O)CCc1ccc(O)c(Br)c1 | Active | inactive | inactive |  | 80% | Activity (U-937 [2]): inactive
O=C(NCCSSCCNC(=O)/C(Cc1ccccc1)=N/O)/C(Cc1ccccc1)=N/O | Active | Active | inactive | Active | 80% | caspase 3 activation (U-937 [7]): 30%
O=C(NCCSSCCNC(=O)/C(Cc1cccc(O)c1)=N/O)/C(Cc1cccc(O)c1)=N/O | Active | Active | inactive | Active | 80% | caspase 3 activation (U-937 [7]): 30%
O=C(NCCSSCCNC(=O)/C(Cc1cc(Br)c(O)c(Br)c1)=N/O)/C(Cc1cc(Br)c(O)c(Br)c1)=N/O | Active | inactive | inactive | Active | 80% | Activity (U-937 [2]): inactive
O=C(NCCSSCCNC(=O)/C(Cc1ccc(O)cc1)=N/O)/C(Cc1ccc(O)cc1)=N/O | Active | Active | inactive | Active | 80% | caspase 3 activation (U-937 [7]): 30%
Cc1ccc(C(=O)Nc2ccc(S(=O)(=O)O)c3cc(S(=O)(=O)O)cc(S(=O)(=O)O)c23)cc1NC(=O)c1cccc(NC(=O)Nc2cccc(C(=O)Nc3cc(C(=O)Nc4ccc(S(=O)(=O)O)c5cc(S(=O)(=O)O)cc(S(=O)(=O)O)c45)ccc3C)c2)c1 | Active |  |  |  |  | 
O=C(NCCSSCCNC(=O)/C(Cc1ccc(O)c(F)c1)=N/O)/C(Cc1ccc(O)c(F)c1)=N/O | Active | Active | inactive | Active | 80% | caspase 3 activation (U-937 [7]): 30%
CSCCNC(=O)/C(Cc1ccc(O)c(Br)c1)=N/O |  | inactive |  |  |  | Activity (U-937 [8]): Active
C=CC/C=C\C/C=C\CCCCCCCc1cccc(O)c1C(=O)O |  |  | Active |  |  | 
O=C(CCCCCCC(=O)Nc1ccccc1)NO |  |  |  |  | Active | 
O=C(NCCSSCCNC(=O)/C(Cc1ccc(O)c(I)c1)=N/O)/C(Cc1ccc(O)c(I)c1)=N/O | Active | Active | inactive | Active | 80% | caspase 3 activation (U-937 [7]): 30%
Nc1ccccc1NC(=O)c1ccc(CNC(=O)OCc2cccnc2)cc1 |  |  |  |  | Active | 
COCCNC(=O)/C(Cc1ccc(O)c(Br)c1)=N/O |  | inactive |  |  |  | 
O=C(NCCO)/C(Cc1ccc(O)c(Br)c1)=N/O |  | inactive |  |  |  | 
O=C1C=CC2(C=C1Br)CC(C(=O)NCCSSCCNC(=O)C1=NOC3(C=CC(=O)C(Br)=C3)C1)=NO2 (stereo not given) |  | inactive |  |  |  | Activity (U-937 [12]): inactive; Activity (U-937 [7]): Active; Activity (U-937 [13]): inactive; Activity (U-937 [14]): inactive; Activity (U-937 [15]): Active

Continued, in another order:

inhibition [1] | inhibition [4] | inhibition [5] | Activity [6] | SMILES | Activity (U-937 [3]) | also measured
 | inactive |  |  | O=C(NCCCCCCNC(=O)/C(Cc1ccc(O)c(Br)c1)=N/O)/C(Cc1ccc(O)c(Br)c1)=N/O |  | 
 | inactive |  |  | O=C(NCCCCCCSSCCCCCCNC(=O)/C(Cc1ccc(O)c(Br)c1)=N/O)/C(Cc1ccc(O)c(Br)c1)=N/O |  | 
 | inactive |  |  | O=C(NCCCCSSCCCCNC(=O)/C(Cc1ccc(O)c(Br)c1)=N/O)/C(Cc1ccc(O)c(Br)c1)=N/O |  | 
 | inactive |  |  | O=C(NCCCSSCCCNC(=O)/C(Cc1ccc(O)c(Br)c1)=N/O)/C(Cc1ccc(O)c(Br)c1)=N/O |  | 
Active | Active | inactive |  | O=C(NCCSSCCNC(=O)/C(Cc1ccc(O)c(Br)c1)=N/O)/C(Cc1ccc(O)c(Br)c1)=N/O [PSAMMAPLIN A] | 60% | Activity (U-937 [9]): tde; Activity (U-937 [7]): Active; pIC50 [10]: 8.38; Activity (U-937 [8]): Active; pIC50 [11]: 7.73
 | inactive |  |  | O=C(NCCCCCSSCCCCCNC(=O)/C(Cc1ccc(O)c(Br)c1)=N/O)/C(Cc1ccc(O)c(Br)c1)=N/O |  | 
Active | Active | inactive | Active | O=C(NCCSSCCNC(=O)/C(Cc1ccc(O)c(Cl)c1)=N/O)/C(Cc1ccc(O)c(Cl)c1)=N/O | 80% | caspase 3 activation (U-937 [7]): 30%
